# Data as given in ChEMBL document CHEMBL1135207, “Novel route to the synthesis of peptides containing 2-amino-1'-hydroxymethyl ketones and their application as cathepsin K inhibitors” (Bioorg Med Chem Lett, 2002).
# Tests used:
# Cathepsin K = molecular target: T1, Cathepsin K (Homo sapiens, UniProt P43235); test: Binding affinity against cathepsin K
# T1 sequence (P43235 whole entry): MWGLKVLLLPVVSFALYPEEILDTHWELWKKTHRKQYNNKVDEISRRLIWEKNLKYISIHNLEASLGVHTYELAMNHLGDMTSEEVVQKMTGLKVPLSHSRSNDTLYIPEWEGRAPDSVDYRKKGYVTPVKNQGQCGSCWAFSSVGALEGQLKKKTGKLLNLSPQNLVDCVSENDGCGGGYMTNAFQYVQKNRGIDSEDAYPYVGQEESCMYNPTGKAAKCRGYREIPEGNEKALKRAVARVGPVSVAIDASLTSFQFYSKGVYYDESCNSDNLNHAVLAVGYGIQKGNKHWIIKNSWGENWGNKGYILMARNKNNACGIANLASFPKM
# Cathepsin S = Cathepsin S (Homo sapiens, UniProt P25774); test: Binding affinity of compound was evaluated against cathepsin S.
# Chain of Cathepsin S (P25774 whole entry): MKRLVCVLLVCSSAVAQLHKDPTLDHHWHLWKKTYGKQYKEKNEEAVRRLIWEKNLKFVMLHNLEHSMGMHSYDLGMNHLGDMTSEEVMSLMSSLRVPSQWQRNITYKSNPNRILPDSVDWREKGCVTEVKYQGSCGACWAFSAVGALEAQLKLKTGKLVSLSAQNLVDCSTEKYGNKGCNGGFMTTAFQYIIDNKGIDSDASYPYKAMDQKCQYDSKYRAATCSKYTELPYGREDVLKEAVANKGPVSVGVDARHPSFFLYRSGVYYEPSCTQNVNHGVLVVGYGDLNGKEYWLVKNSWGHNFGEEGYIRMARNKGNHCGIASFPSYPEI
# Cathepsin B = Cathepsin B (Homo sapiens, UniProt P07858); test: Binding affinity against cathepsin B
# Procathepsin L = Procathepsin L (Homo sapiens, UniProt P07711); test: Binding affinity of compound was evaluated against cathepsin L.
# Chain of Procathepsin L (P07711 whole entry): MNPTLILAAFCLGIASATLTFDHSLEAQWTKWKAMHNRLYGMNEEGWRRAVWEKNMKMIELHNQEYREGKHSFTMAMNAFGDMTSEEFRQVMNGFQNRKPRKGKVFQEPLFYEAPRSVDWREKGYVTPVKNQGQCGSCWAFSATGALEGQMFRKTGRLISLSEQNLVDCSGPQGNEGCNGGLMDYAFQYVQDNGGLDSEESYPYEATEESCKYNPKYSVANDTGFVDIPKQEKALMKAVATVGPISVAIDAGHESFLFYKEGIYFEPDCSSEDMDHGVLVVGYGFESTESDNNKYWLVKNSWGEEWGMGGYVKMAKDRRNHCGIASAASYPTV
# In short: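 Then Z-Phe-Arg-AMC 10 µM (at Km) added. AMC release followed kinetically (ex355/em460) at room temperature, with inhibitor-free controls. Apparent Ki by Morrison or Henderson tight-binding fit.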
smiles,measurement,setting,value
COCC(=O)[C@H](CCc1ccccc1)NC(=O)[C@H](CC(C)C)NC(=O)OCc1ccccc1,Ki,Cathepsin K,607 nM
same,Ki,Cathepsin S,1960 nM
same,Ki,Cathepsin B,> 150000 nM
same,Ki,Procathepsin L,22300 nM
CC(C)C[C@H](NC(=O)OCc1ccccc1)C(=O)N[C@@H](CCc1ccccc1)C(=O)COCc1ccccc1,Ki,Cathepsin K,1000 nM
same,Ki,Cathepsin S,451 nM
same,Ki,Cathepsin B,119000 nM
same,Ki,Procathepsin L,6340 nM
CC(C)C[C@H](NC(=O)c1ccc(CN)cc1)C(=O)N[C@@H](CCc1ccccc1)C(=O)CO,Ki,Cathepsin K,3 nM
same,Ki,Cathepsin S,46 nM
same,Ki,Cathepsin B,1950 nM
same,Ki,Procathepsin L,17 nM
CCOCC(=O)[C@H](CCc1ccccc1)NC(=O)[C@H](CC(C)C)NC(=O)OCc1ccccc1,Ki,Cathepsin K,947 nM
same,Ki,Cathepsin S,4500 nM
same,Ki,Cathepsin B,> 150000 nM
same,Ki,Procathepsin L,16700 nM
CCCC[C@H](NC(=O)[C@@H](NC(=O)c1ccc(CN)cc1)C(C)CC)C(=O)CO (some centres not stated),Ki,Cathepsin K,20 nM
same,Ki,Cathepsin S,460 nM
same,Ki,Cathepsin B,1250 nM
same,Ki,Procathepsin L,130 nM
CCC(C)[C@H](NC(=O)c1cccc(C(N)=O)c1)C(=O)N[C@@H](CCc1ccccc1)C(=O)CO (some centres not stated),Ki,Cathepsin K,111 nM
same,Ki,Cathepsin S,88 nM
same,Ki,Cathepsin B,1440 nM
same,Ki,Procathepsin L,790 nM
CC(C)C[C@H](NC(=O)OCc1ccccc1)C(=O)N[C@@H](CCc1ccccc1)C(=O)CO,Ki,Cathepsin K,25 nM
same,Ki,Cathepsin S,188 nM
same,Ki,Cathepsin B,34700 nM
same,Ki,Procathepsin L,640 nM
CCC(C)[C@H](NC(=O)c1cccc(CN)c1)C(=O)N[C@@H](CCc1ccccc1)C(=O)CO (some centres not stated),Ki,Cathepsin K,4 nM
same,Ki,Cathepsin S,180 nM
same,Ki,Cathepsin B,270 nM
same,Ki,Procathepsin L,81 nM
CC(=O)[C@H](CCc1ccccc1)NC(=O)[C@H](CC(C)C)NC(=O)OCc1ccccc1,Ki,Cathepsin K,1440 nM
same,Ki,Cathepsin B,519000 nM
CCCC[C@H](NC(=O)[C@@H](NC(=O)c1cccc(C(N)=O)c1)C(C)CC)C(=O)CO (some centres not stated),Ki,Cathepsin K,110 nM
same,Ki,Cathepsin S,110 nM
same,Ki,Cathepsin B,1140 nM
same,Ki,Procathepsin L,760 nM
CCC(C)[C@H](NC(=O)OCc1ccccc1)C(=O)N[C@@H](CCc1ccccc1)C(=O)CO (some centres not stated),Ki,Cathepsin K,67 nM
same,Ki,Cathepsin S,811 nM
same,Ki,Cathepsin B,32200 nM
same,Ki,Procathepsin L,3000 nM
